Results: ChEMBL document CHEMBL1777764, “Synthesis and evaluation of 1-(1H-indol-3-yl)ethanamine derivatives as new antibacterial agents” (Bioorg Med Chem, 2011)

What was measured:
[1] = system: Staphylococcus aureus; assay: Antibacterial activity against Staphylococcus aureus ATCC 25923 after 18 hrs by broth microdilution method; assay type: functional; settings: ATCC 25923, 18 h
In short: (§1)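 MIC by broth microdilution per ISO 20776-1:2006 and CLSI M07-A8. Inoculum 10^6 cfu/ml in Mueller-Hinton broth with compound serially diluted, final concentrations 2 to 128 ug/ml, duplicate rows, no-drug growth control. Incubation 18 h at 37 °C. MIC taken as lowest concentration giving complete inhibition of visible growth. Each compound tested at least twice.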

[2] = system: Staphylococcus aureus; assay: Antibacterial activity against Staphylococcus aureus ATCC 29213 after 18 hrs by broth microdilution method; assay type: functional; settings: ATCC 29213, 18 h; in short: as §1
[3] = system: Staphylococcus aureus; assay: Antibacterial activity against Staphylococcus aureus ATCC 9144 after 18 hrs by broth microdilution method; assay type: functional; settings: ATCC 9144, 18 h; in short: as §1
[4] = system: Staphylococcus aureus; assay: Antibacterial activity against Staphylococcus aureus ATCC 6538 after 18 hrs by broth microdilution method; assay type: functional; settings: ATCC 6538, 18 h; in short: as §1
[5] = system: Staphylococcus aureus; assay: Antibacterial activity against Staphylococcus aureus CIP 65.6 after 18 hrs by broth microdilution method; assay type: functional; settings: CIP 65.6, 18 h; in short: as §1
[6] = system: Staphylococcus aureus; assay: Antibacterial activity against Staphylococcus aureus CIP 103428 after 18 hrs by broth microdilution method; assay type: functional; settings: CIP 103428, 18 h; in short: as §1
[7] = system: Staphylococcus aureus; assay: Antibacterial activity against methicillin-resistant Staphylococcus aureus CIP 65.25 after 18 hrs by broth microdilution method; assay type: functional; settings: CIP 65.25, 18 h
In short: (§2)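 Broth microdilution following ISO 20776-1:2006 and CLSI M07-A8, in Mueller-Hinton broth. Inoculum was 10^6 cfu/ml, with compound serial dilutions spanning 2 to 128 ug/ml and a compound-free growth control well. Plates were incubated 18 h at 37 °C. MIC was the lowest concentration giving complete inhibition of visible growth. Each compound was tested at least twice.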

[8] = system: Staphylococcus aureus; assay: Antibacterial activity against methicillin-resistant Staphylococcus aureus ATCC 33592 after 18 hrs by broth microdilution method; assay type: functional; settings: ATCC 33592, 18 h; in short: as §2
[9] = system: Staphylococcus aureus; assay: Antibacterial activity against vancomycin intermediate Staphylococcus aureus […] after 18 hrs by broth microdilution method; assay type: functional; in short: as §2
[10] = system: Staphylococcus epidermidis; assay: Antibacterial activity against Staphylococcus epidermidis ATCC 12228 after 18 hrs by broth microdilution method; assay type: functional; settings: ATCC 12228, 18 h; in short: as §1
[11] = system: Staphylococcus epidermidis; assay: Antibacterial activity against Staphylococcus epidermidis CIP 81.55 after 18 hrs by broth microdilution method; assay type: functional; settings: CIP 81.55, 18 h; in short: as §1
[12] = system: Staphylococcus epidermidis; assay: Antibacterial activity against Staphylococcus epidermidis CIP 103627 after 18 hrs by broth microdilution method; assay type: functional; settings: CIP 103627, 18 h; in short: as §1
[13] = system: Streptococcus pneumoniae; assay: Antibacterial activity against Streptococcus pneumoniae ATCC 49619 after 18 hrs by broth microdilution method; assay type: functional; settings: ATCC 49619, 18 h
In short: (§3)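 MIC by broth microdilution per ISO 20776-1:2006 and CLSI M07-A8. Inoculum 10^6 cfu/ml in Mueller-Hinton broth […]. Compound serially diluted, final 2 to 128 ug/ml, duplicate rows, no-drug growth control. Read after 18 h at 37 °C as lowest concentration fully inhibiting visible growth. At least two experiments.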

[14] = system: Streptococcus pneumoniae; assay: Antibacterial activity against Streptococcus pneumoniae ATCC 6303 after 18 hrs by broth microdilution method; assay type: functional; settings: ATCC 6303, 18 h; in short: as §3
[15] = system: Streptococcus agalactiae; assay: Antibacterial activity against Streptococcus agalactiae ATCC 12400 after 18 hrs by broth microdilution method; assay type: functional; settings: ATCC 12400, 18 h; in short: as §2
[16] = system: Streptococcus pyogenes; assay: Antibacterial activity against Streptococcus pyogenes CIP 104226 after 18 hrs by broth microdilution method; assay type: functional; settings: CIP 104226, 18 h; in short: as §2
[17] = system: Streptococcus mitis; assay: Antibacterial activity against Streptococcus mitis CIP 103335 after 18 hrs by broth microdilution method; assay type: functional; settings: CIP 103335, 18 h
In short: (§4)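 Broth microdilution following ISO 20776-1:2006 and CLSI M07-A8, in Mueller-Hinton broth […]. Inoculum was 10^6 cfu/ml, with compound serial dilutions spanning 2 to 128 ug/ml and a compound-free growth control well. Plates were read after 18 h at 37 °C. MIC was the lowest concentration with no visible growth. Each compound was tested at least twice.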

[18] = system: Enterococcus faecium; assay: Antibacterial activity against Enterococcus faecium CIP 54.32 after 18 hrs by broth microdilution method; assay type: functional; settings: CIP 54.32, 18 h; in short: as §2
[19] = system: Enterococcus faecalis; assay: Antibacterial activity against Enterococcus faecalis ATCC 29212 after 18 hrs by broth microdilution method; assay type: functional; settings: ATCC 29212, 18 h; in short: as §2
[20] = system: Escherichia coli; assay: Antibacterial activity against Escherichia coli ATCC 25922 after 18 hrs by broth microdilution method; assay type: functional; settings: ATCC 25922, 18 h; in short: as §2
[21] = system: Haemophilus influenzae; assay: Antibacterial activity against Haemophilus influenzae ATCC 49766 after 18 hrs by broth microdilution method; assay type: functional; settings: ATCC 49766, 18 h; in short: as §4
[22] = system: KB; assay: Cytotoxicity against human KB cells at 10 uM; assay type: cell-based
[23] = system: HCT-116; assay: Cytotoxicity against human HCT116 cells at 10 uM; assay type: cell-based; settings: hct-116, 10 µM
[24] = system: MRC5; assay: Cytotoxicity against human MRC5 cells at 10 uM; assay type: cell-based; settings: mrc5, 10 µM
[25] = system: KB; assay: Cytotoxicity against human KB cells at 1 uM; assay type: cell-based
[26] = system: HCT-116; assay: Cytotoxicity against human HCT116 cells at 1 uM; assay type: cell-based; settings: hct-116, 1 µM
[27] = system: MRC5; assay: Cytotoxicity against human MRC5 cells at 1 uM; assay type: cell-based; settings: mrc5, 1 µM
[28] = system: Klebsiella pneumoniae; assay: microbe, parasite or virus in culture; settings: ATCC 35657, 18 h
[29] = system: Enterobacter cloacae; assay: microbe, parasite or virus in culture; settings: ATCC 13047, 18 h
[30] = system: Serratia marcescens; assay: microbe, parasite or virus in culture; settings: CIP 103551, 18 h
[31] = system: Pseudomonas aeruginosa; assay: microbe, parasite or virus in culture; settings: CIP 5933, 18 h
[32] = system: Acinetobacter baumannii; assay: microbe, parasite or virus in culture; settings: ATCC 19606 = CIP 70.34 = JCM 6841, 18 h

Structure (SMILES)	MIC [1] [µg/mL]	MIC [2] [µg/mL]	MIC [3] [µg/mL]	MIC [4] [µg/mL]	MIC [5] [µg/mL]	MIC [6] [µg/mL]	MIC [7] [µg/mL]	MIC [8] [µg/mL]	MIC [9] [µg/mL]	MIC [10] [µg/mL]	MIC [11] [µg/mL]	MIC [12] [µg/mL]	MIC [13] [µg/mL]	MIC [14] [µg/mL]	MIC [15] [µg/mL]	MIC [16] [µg/mL]	MIC [17] [µg/mL]	MIC [18] [µg/mL]	MIC [19] [µg/mL]	MIC [20] [µg/mL]	other results
Cl.Cl.NCC(NO)c1c[nH]c2cc(F)ccc12 (stereo not given)	16	16	16	16	16	16	16	16	16	16	16	16	64	64	64	64	64	128	128	64	MIC [21]: > 128 µg/mL; Activity [22]: Non-toxic; Activity [23]: Non-toxic; Activity [24]: Non-toxic; Activity [25]: Non-toxic; Activity [26]: Non-toxic; Activity [27]: Non-toxic; MIC [28]: 64 µg/mL; MIC [29]: 64 µg/mL; MIC [30]: 64 µg/mL; MIC [31]: 64 µg/mL; MIC [32]: 64 µg/mL
Cl.Cl.Cl.NCC(NO)c1c[nH]c2ccc(Cl)cc12 (stereo not given)	16	16	16	16	16	16	16	16	16	16	16	16	64	64	128	128	128	> 128	> 128	64	MIC [21]: 128 µg/mL; Activity [22]: Non-toxic; Activity [23]: Non-toxic; Activity [24]: Non-toxic; Activity [25]: Non-toxic; Activity [26]: Non-toxic; Activity [27]: Non-toxic; MIC [28]: 128 µg/mL; MIC [29]: 128 µg/mL; MIC [30]: 128 µg/mL; MIC [31]: 128 µg/mL; MIC [32]: 128 µg/mL
Cl.Cl.Cl.NCC(NO)c1c[nH]c2cc(Cl)ccc12 (stereo not given)	16	16	16	16	16	16	16	16	16	16	16	16	64	64	64	64	64	128	128	32	MIC [21]: 128 µg/mL; Activity [22]: Non-toxic; Activity [23]: Non-toxic; Activity [24]: Non-toxic; Activity [25]: Non-toxic; Activity [26]: Non-toxic; Activity [27]: Non-toxic; MIC [28]: 64 µg/mL; MIC [29]: 64 µg/mL; MIC [30]: 64 µg/mL; MIC [31]: 64 µg/mL; MIC [32]: 64 µg/mL
Cl.Cl.NCC(NO)c1c[nH]c2ccc(F)cc12 (stereo not given)	8	8	8	8	8	8	16	16	8	8	8	8	64	64	32	32	32	64	64	32	MIC [21]: > 128 µg/mL; Activity [22]: Non-toxic; Activity [23]: Non-toxic; Activity [24]: Non-toxic; Activity [25]: Non-toxic; Activity [26]: Non-toxic; Activity [27]: Non-toxic; MIC [28]: 32 µg/mL; MIC [29]: 32 µg/mL; MIC [30]: 32 µg/mL; MIC [31]: 32 µg/mL; MIC [32]: 32 µg/mL
Cl.Cl.NCC(NO)c1c[nH]c2ccc(I)cc12 (stereo not given)	16	16	16	16	16	16	32	32	16	16	16	16	64	64	128	128	128	128	128	32	MIC [21]: 64 µg/mL; Activity [22]: Non-toxic; Activity [23]: Non-toxic; Activity [24]: Non-toxic; Activity [25]: Non-toxic; Activity [26]: Non-toxic; Activity [27]: Non-toxic; MIC [28]: 64 µg/mL; MIC [29]: 64 µg/mL; MIC [30]: 64 µg/mL; MIC [31]: 64 µg/mL; MIC [32]: 64 µg/mL
